Data from ChEMBL document CHEMBL1649583 (Antimicrob Agents Chemother, 2009).
Values after ≈ are worked out from the molar mass of the structure shown.

Assays:
Homo sapiens [1] = experiment: Absorption rate constant in human adults with pulmonary tuberculosis at 600 mg administered daily for 7 days; assay type: ADME, organism-based; details: in vivo, 168 h
In short: (§1)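 Adults with pulmonary TB (once daily n=10, twice daily n=9) fasted overnight before the fifth morning dose. Plasma was drawn at steady state predose and 1, 2, 4, 8, 12, 18 and 24 h after dosing, stored at -80°C, and assayed by validated HPLC (standards 0.5–30 μg/ml). ka comes from a one-compartment NPAG population model fitted per regimen, reported as the median of individual Bayesian estimates.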

[2] = Elimination rate constant in human adults with pulmonary tuberculosis at 600 mg administered daily for 7 days; assay type: ADME, organism-based; details: in vivo
In short: (§2)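 Plasma was drawn at steady state, predose and at 1, 2, 4, 8, 12, 18 and 24 h, and stored at -80°C. Assay was validated HPLC with 0.5–30 μg/ml standards. A one-compartment population model (NPAG) gave median individual Bayesian estimates; other parameters came from standard equations.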

[3] = Elimination half life in human adults with pulmonary tuberculosis at 600 mg administered daily for 7 days; assay type: ADME, organism-based; details: in vivo, read-out: beta t1/2 (converted); in short: as §2
[4] = Apparent oral clearance in human adults with pulmonary tuberculosis at 600 mg administered daily for 7 days; assay type: ADME, organism-based; details: in vivo; in short: as §2
[5] = Cmax in human adults with pulmonary tuberculosis at 600 mg administered daily for 7 days; assay type: ADME, organism-based; design: dose 600 mg; details: in vivo; in short: as §2
[6] = Tmax in human adults with pulmonary tuberculosis at 600 mg administered daily for 7 days; assay type: ADME, organism-based; details: in vivo; in short: as §2
Homo sapiens [7] = experiment: Absorption rate constant in human adults with pulmonary tuberculosis at 600 mg administered twice daily for 7 days; assay type: ADME, organism-based; details: in vivo, 168 h; in short: as §1
[8] = Elimination rate constant in human adults with pulmonary tuberculosis at 600 mg administered twice daily for 7 days; assay type: ADME, organism-based; details: in vivo; in short: as §2
[9] = Elimination half life in human adults with pulmonary tuberculosis at 600 mg administered twice daily for 7 days; assay type: ADME, organism-based; details: in vivo, read-out: beta t1/2 (converted); in short: as §2
[10] = Apparent oral clearance in human adults with pulmonary tuberculosis at 600 mg administered twice daily for 7 days; assay type: ADME, organism-based; details: in vivo; in short: as §2
[11] = Cmax in human adults with pulmonary tuberculosis at 600 mg administered twice daily for 7 days; assay type: ADME, organism-based; design: dose 600 mg; details: in vivo; in short: as §2
[12] = Tmax in human adults with pulmonary tuberculosis at 600 mg administered twice daily for 7 days; assay type: ADME, organism-based; details: in vivo; in short: as §2
[13] = test system: Mycobacterium tuberculosis; experiment: Antimicrobial activity against Mycobacterium tuberculosis in human adults with pulmonary tuberculosis at 600 mg administered daily for 7 days; assay type: functional; details: 168 h
[14] = test system: Mycobacterium tuberculosis; experiment: Antimicrobial activity against Mycobacterium tuberculosis in human adults with pulmonary tuberculosis at 600 mg administered twice for 7 days; assay type: functional; details: 168 h
[15] = Cmax in human adults with pulmonary tuberculosis at 600 mg administered once daily for 5 days; assay type: ADME, organism-based; design: dose 600 mg; details: in vivo; in short: as §2
[16] = fT>MIC in human adults with pulmonary tuberculosis at 600 mg administered once daily for 5 days; assay type: functional
In short: (§3)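 Steady-state plasma profiles after the fifth 600 mg dose, given once or twice daily, were fitted with a one-compartment population model. Concentrations were corrected to free drug assuming 31% protein binding. MIC came from each patient's pretreatment sputum isolate, tested by Bactec 460 and on Middlebrook 7H-10 agar. The result is the percent of the dosing interval with free drug above MIC.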

[17] = Cmax in human adults with pulmonary tuberculosis at 600 mg administered twice daily for 5 days; assay type: ADME, organism-based; design: dose 600 mg; details: in vivo; in short: as §2
[18] = fT>MIC in human adults with pulmonary tuberculosis at 600 mg administered twice daily for 5 days; assay type: functional; in short: as §3

**Q.** For CC(=O)NC[C@H]1CN(c2ccc(N3CCOCC3)c(F)c2)C(=O)O1 [LINEZOLID], which ka (Homo sapiens [1]) is on record?
**A.** 1.5 h⁻¹

**Q.** And the k el at 168 h [2]?
**A.** 5.56e-05 s⁻¹

**Q.** And the half-life [3]?
**A.** 2.9 h

**Q.** And the CL/F [4]?
**A.** 118 mL/min

**Q.** And the Cmax [5]?
**A.** 14900 ng/mL

**Q.** And the Tmax [6]?
**A.** 1.5 h

**Q.** What about the ka (Homo sapiens [7]) of the same compound?
**A.** 2.7 h⁻¹

**Q.** And the k el at 168 h [8]?
**A.** 5.56e-05 s⁻¹

**Q.** What about the half-life [9] of the same compound?
**A.** 4.6 h

**Q.** And the CL/F [10]?
**A.** 80 mL/min

**Q.** And the Cmax [11]?
**A.** 19400 ng/mL

**Q.** What about the Tmax [12] of the same compound?
**A.** 1 h

**Q.** And the MIC [13]?
**A.** 1 µg/mL (≈ 2.96 µM)

**Q.** What about the MIC [14] of the same compound?
**A.** 0.5 µg/mL (≈ 1.48 µM)

**Q.** What about the Cmax [15] of the same compound?
**A.** 10300 ng/mL

**Q.** And the “fT>MIC” value [16]?
**A.** 62.8%

**Q.** What about the Cmax [17] of the same compound?
**A.** 13400 ng/mL

**Q.** And the “fT>MIC” value [18]?
**A.** 100%
